Hits are enriched below; roughly 4.7% of the tested compounds scored in any of these assays.
RGS4 pot – RGS4 potentiation or activation; 310,000 tested, 0.92% active; AID 463111; B-score at 10 µM; HEK293 M3R/inducible RGS4, carbachol calcium flux Fluo4; stronger effect = lower value;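 active = B-score of the integrated calcium signal more than 4 SD below the library mean, with starting fluorescence not abnormally high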;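 note: negative B-score means reduced calcium response which marks RGS4 activation or potentiation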
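Assay system: HEK293 FlpIn-TREx cells, stable M3R, doxycycline-inducible RGS4 / Probe or stimulus: carbachol, ECmax concentration / Times: overnight RGS4 induction, 30 min dye load 37 °C, 20 min compound RT / Signal: kinetic calcium fluorescence imaging with Fluo4-AM dye, 2 µM / Measure: Agonist-evoked peak-minus-minimum fluorescence over baseline, integrated ratio, B score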
MrgX1 antagonist – antagonists of human MrgX1 receptor; AID 588676; MRGX1-HEK293 calcium flux, Fluo-4, BAM8-22 antagonism; stronger effect = lower value; 310,000 tested, 1.3% active; B-score at 10 µM; Q96LB2;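 active = calcium-response B-score plate-corrected more than 3 library SD below zero, starting fluorescence within 5 deviations, no agonist response on first addition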;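 note: peak minus trough fluorescence over baseline after final BAM8-22 challenge near maximal dose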
RGS4 block – human RGS4 inhibition | 310,000 tested, 0.45% active | P49798 | B-score at 10 µM | AID 463165 | HEK293 M3R/RGS4 inducible, Fluo-4 calcium flux; stronger effect = higher value; triggered by carbachol at its EC20;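 active = B-score, a plate-corrected calcium signal, over three deviations above library mean, with baseline fluorescence within five deviations of library mean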;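 note: RGS4 expression induced by doxycycline in cells with stable M3 receptor; B-score is computed from the integrated fluorescence ratio over baseline after carbachol; higher B-score means a larger calcium signal and so more RGS4 inhibition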
MrgX1 agonist – activates human MrgX1 receptor signaling | B-score at 10 µM | MrgX1-HEK293 cells, Fluo-4 calcium fluorescence, agonist mode; stronger effect = higher value | Q96LB2 | 310,000 tested, 0.44% active;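 active = calcium response B-score plate-corrected fluorescence ratio at least 3 library SD, with starting fluorescence B-score inside 5 SD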
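System: HEK293 cells stably expressing human MrgX1 receptor; Dosing: test compound in the initial addition of three; Schedule: overnight plating, then 30 min 37 °C plus 30 min room-temperature dye loading; Detection: kinetic calcium dye fluorescence, Fluo-4 NW; Controls: per-plate positive and negative controls for Z′ factor.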
MrgX1 PAM – allosterically activates human MrgX1 receptor signaling | 310,000 tested, 0.63% active | MrgX1-HEK293, Fluo-4 calcium flux, FDSS; stronger effect = higher value | AID 588675 | B-score at 10 µM;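 active = plate-corrected calcium response at least 3 library SD above typical, normal starting fluorescence, not activating the receptor alone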;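 note: compound read alongside a low EC10 to EC30 dose of BAM8-22 agonist; peak minus trough fluorescence over baseline measured at the second addition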
Cl transport mod – modulates chloride dependent transport by human KCC2 | Q9H2X9 | KCC2 cells, thallium flux FluoZin-2 fluorescence | B-score of Tl+ flux slope (higher = more flux/activation; lower = inhibition) at 10 µM | 190,000 tested, 2.2% active | AID 1456;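 active = thallium flux slope and its plate-corrected score both differing from the plate sample mean at a set confidence after two filtering rounds, in either direction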;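 note: slope of fluorescence scaled to starting intensity during 10 to 20 s after thallium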
Target sequence (Q9H2X9 whole entry, looked up): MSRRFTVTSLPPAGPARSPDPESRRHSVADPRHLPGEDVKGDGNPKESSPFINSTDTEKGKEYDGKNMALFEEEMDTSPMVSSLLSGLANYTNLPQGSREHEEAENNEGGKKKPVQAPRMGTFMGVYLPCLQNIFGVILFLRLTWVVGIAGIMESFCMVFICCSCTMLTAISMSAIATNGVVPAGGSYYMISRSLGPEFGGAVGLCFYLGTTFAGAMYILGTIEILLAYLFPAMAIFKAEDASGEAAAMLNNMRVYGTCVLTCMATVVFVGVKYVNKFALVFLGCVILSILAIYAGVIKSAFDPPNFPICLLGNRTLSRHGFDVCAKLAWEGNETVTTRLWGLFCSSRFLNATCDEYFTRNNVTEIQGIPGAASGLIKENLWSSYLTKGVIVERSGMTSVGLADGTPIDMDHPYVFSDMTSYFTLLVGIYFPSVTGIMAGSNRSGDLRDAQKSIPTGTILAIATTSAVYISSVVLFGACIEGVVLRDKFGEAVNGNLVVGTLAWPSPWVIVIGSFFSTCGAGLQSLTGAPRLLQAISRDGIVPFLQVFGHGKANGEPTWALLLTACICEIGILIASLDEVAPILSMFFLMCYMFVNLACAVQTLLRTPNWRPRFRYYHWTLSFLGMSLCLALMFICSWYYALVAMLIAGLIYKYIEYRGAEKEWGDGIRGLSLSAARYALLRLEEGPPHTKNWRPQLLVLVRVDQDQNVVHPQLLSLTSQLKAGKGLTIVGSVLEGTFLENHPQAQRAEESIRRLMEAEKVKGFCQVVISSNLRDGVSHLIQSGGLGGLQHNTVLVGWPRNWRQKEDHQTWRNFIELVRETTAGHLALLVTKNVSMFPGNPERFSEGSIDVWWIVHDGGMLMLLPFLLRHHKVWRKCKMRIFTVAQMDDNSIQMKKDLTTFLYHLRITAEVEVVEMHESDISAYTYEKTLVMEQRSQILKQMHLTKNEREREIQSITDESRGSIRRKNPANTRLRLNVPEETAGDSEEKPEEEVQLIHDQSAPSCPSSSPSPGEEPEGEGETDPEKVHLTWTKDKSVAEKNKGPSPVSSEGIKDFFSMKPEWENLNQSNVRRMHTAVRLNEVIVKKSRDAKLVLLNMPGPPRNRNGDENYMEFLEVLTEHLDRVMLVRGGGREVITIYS
MrgX1 ag reconf – human MrgX1 agonism, re-confirmation screen. activation, % at 10 µM. MrgX1-HEK293, Fluo-4 calcium fluorescence, FDSS. 600 tested, 78% active. shares compounds with MrgX1 agonist;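 active = calcium signal rise, corrected for plate position, at least 3 library SD high, with starting brightness within 5 such deviations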
HEK293 Ca flux – MrgX1 antagonist counter-screen hit in parental HEK293 cells; 4,000 tested, 2% active; shares compounds with MrgX1 antagonist; fluorescence ratio F(max-min)/F0 at 10 µM; AID 624111; Fluo-4 calcium fluorescence, FDSS;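 active = duplicate-averaged calcium fluorescence ratio at least three times the standard deviation of buffer wells, a nonspecific response in parental cells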
HEK293 Ca counter – activity in parental HEK293 cells without MrgX1. shares compounds with MrgX1 antagonist. parental HEK293 calcium flux, Fluo-4 fluorescence ratio; stronger effect = higher value. fluorescence ratio F(max-min)/F0 at 10 µM. 4,000 tested, 0.4% active. AID 624114;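 active = calcium fluorescence ratio, averaged over duplicates, at least 3 SD of the buffer-well ratio, meaning a nonspecific response in receptor-free cells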;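 note: untransfected parental HEK293 lacking MrgX1 used as counterscreen for MrgX1 allosteric activators; fluorescence change taken during the second addition on a kinetic imager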
HEK293 Ca cntr2 – MrgX1 activator counter-screen hit in parental HEK293 cells; 4,000 tested, 8.7% active; shares compounds with MrgX1 antagonist; Fluo-4 calcium fluorescence (FDSS); stronger effect = higher value; fluorescence ratio F(max-min)/F0 at 10 µM;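 active = calcium fluorescence ratio at least three times the spread of buffer wells, meaning a non-specific response in parental cells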
Starred values were filed as active, the others as inactive; i = inactive; / = no result shown.

SMILES	RGS4 pot	MrgX1 antagonist	RGS4 block	MrgX1 agonist	MrgX1 PAM	Cl transport mod	MrgX1 ag reconf	HEK293 Ca flux	HEK293 Ca counter	HEK293 Ca cntr2
CCOc1ccc(-c2csc(NC(=O)C3CCCO3)n2)cc1 (centres undefined)	i	i	i	i	i	/	/	/	/	/
COc1cccc(N2CCN(C(=O)c3ccc(Cl)c(NC4=NC5CS(=O)(=O)CC5S4)c3)CC2)c1 (centres undefined)	i	i	i	i	i	/	/	/	/	/
CC(C)Oc1ccc(/C=N/NC(=O)c2nnn(-c3nonc3N)c2CN(C)c2ccccc2)cc1	i	i	i	i	i	/	/	/	/	/
O=C(CC1CCCCC1)c1c(O)c2ccccc2oc1=O	i	i	i	87*	i	0.43	428%*	i	i	92*
CCCOc1cccc(C(=O)Nc2cccnc2)c1	i	i	i	i	i	/	/	/	/	/
O=C1COc2ccc(C(=O)CSc3nnc(Cc4cccs4)n3-c3ccccc3)cc2N1	i	i	i	27*	i	-1.1	175%*	i	i	i
CCCC1=NN2C(=N)/C(=C\c3cc(C)n(Cc4ccccc4)c3C)C(=O)N=C2S1	i	i	i	i	i	1	/	/	/	/
O=C(Nc1ccccc1C(=O)NCCc1ccccc1)c1cnccn1	i	i	i	i	i	/	/	/	/	/
O=c1c2ccccc2nc(SCc2cccc(F)c2)n1C1CCCC1	i	i	i	29*	i	0.93	196%*	i	53*	i
COc1cc(/C=C2/C(=N)N3C(SC)=NSC3=NC2=O)ccc1OC(=O)c1ccco1	i	i	i	71*	i	/	227%*	i	i	48*
Cc1cc(C)nc(/N=C(\N)Nc2ccc(-c3ccccc3)cc2)n1	-7.1*	i	i	74*	i	0.19	300%*	i	i	i
CC1(C)Cc2c(cnn2-c2ccc(F)cc2)C(NC(=O)C2=NNC(=O)CC2)C1 (centres undefined)	i	i	i	i	i	/	/	/	/	/
O=C(Nc1nnc(-c2ccc3c(c2)CCCC3)o1)c1ccc(Cl)cc1Cl	i	i	i	i	i	/	/	/	/	/
COc1ccc(C(=O)NC(=S)NNC(=O)c2c(-c3ccccc3)noc2C)cc1OC	i	i	i	81*	i	1	222%*	i	i	51*
O=C(CSc1ccccc1)Nc1ccc(-c2nc3ccccc3[nH]2)cc1	i	i	i	i	i	1.1	/	/	/	/
Cc1c(Br)c(O)c(Br)c2sc(=O)oc12	/	i	/	33*	i	0.042	149%*	i	i	i
CC(C)/C=C1\CC/C(=C\c2ccc(N(C)C)cc2)C1=O	i	i	i	101*	i	-0.48	i	0.015*	i	141*
Cc1cc(C)nc(/N=C(\N)Nc2ccc(SC(F)F)cc2)n1	i	i	i	57*	i	1	444%*	i	i	98*
COC(=O)c1ccccc1NC(=S)NC(=O)c1ccc(C)cc1	i	i	i	37*	i	11*	i	i	i	i
Cc1ccc(N=N/C(=C\O)C(=O)c2ccc(Cl)cc2)cc1	i	i	i	i	i	2	/	/	/	/
CC(Oc1ccc(Cl)cc1Cl)C(=O)NNC(=O)c1cccnc1 (centres undefined)	i	i	i	i	i	/	/	/	/	/
CC1(c2ccc(OC(F)F)cc2)NC(=O)N(CC(=O)c2ccc3c(c2)OCO3)C1=O (centres undefined)	i	i	i	35*	i	/	176%*	i	i	55*
CC(C)CN(Cc1cc(=O)oc2cc(-c3ccccc3)c(O)cc12)CC(C)C	i	i	i	i	i	0.52	/	/	/	/
COc1ccc(OC)c(S(=O)(=O)N2CCN(c3ccccc3)CC2)c1	i	i	i	i	i	/	/	/	/	/
CC(=O)N1c2ccc(S(=O)(=O)NCC3CCC(C(=O)NCc4ccco4)CC3)cc2CC1C (centres undefined)	i	i	i	i	i	/	/	/	/	/
SMILES	RGS4 pot	MrgX1 antagonist	RGS4 block	MrgX1 agonist	MrgX1 PAM	Cl transport mod	MrgX1 ag reconf	HEK293 Ca flux	HEK293 Ca counter	HEK293 Ca cntr2
COc1ccc(Cl)cc1NC(=O)CSC1=NN2CCCC(=O)N=C2S1	i	i	i	i	i	/	/	/	/	/
Cc1cc2oc(=O)cc(CN3CCCc4ccccc43)c2cc1C	i	i	i	67*	i	-0.88	179%*	i	i	i
CC(C)Nc1nc2nonc2nc1Nc1ccccc1	i	i	i	29*	i	-0.26	175%*	i	i	i
COc1ccc(/C(O)=C/c2nc3ccc(C(=O)NCCc4cccc(C)c4)cc3[nH]c2=O)cc1OC	i	i	i	28*	i	-0.07	i	i	i	i
O=C(NC1CCCCC1)C(c1cccs1)N(C(=O)c1ccccn1)c1ccccc1 (centres undefined)	i	i	i	i	i	-1	/	/	/	/
CC1C(=O)C(C)C(c2ccc(Br)cc2)NC1c1ccc(Br)cc1 (centres undefined)	i	i	i	i	i	/	/	/	/	/
Cc1ccc(-n2c(CCC(=O)O)ccc2-c2cccs2)cc1	i	i	i	33*	i	/	149%*	i	i	i
Cc1ccc(S(=O)(=O)Nc2ccc(Cl)cn2)cc1C	i	i	i	i	i	/	/	/	/	/
Nn1c(SCC(=O)Nc2ccccc2Br)nnc1-c1ccco1	i	i	i	i	i	/	/	/	/	/
N#CSCC(=O)c1cccc2ccccc12	/	i	/	27*	i	12*	230%*	i	i	i
O=C(Nc1ccc(Cl)cc1Cl)c1ccc2c(=O)n3c(nc2c1)CCC3	i	i	i	85*	i	/	462%*	i	i	107*

Screens deposited in PubChem by several laboratories.
